Laboratory results: ChEMBL document CHEMBL5154735, “Interaction of A3 adenosine receptor ligands with the human multidrug transporter ABCG2” (Eur J Med Chem, 2022)

The compounds below were run against T1, ABCG2 (Homo sapiens, UniProt Q9UNQ0) (assay: Activation of human ABCG2-mediated ATPase activity preincubated for 2 mins followed by ATP addition at 100 nM and measured after 20 mins by colorimetric assay relative to control). Details: read-out: Activity.
T1 sequence (Q9UNQ0 whole entry): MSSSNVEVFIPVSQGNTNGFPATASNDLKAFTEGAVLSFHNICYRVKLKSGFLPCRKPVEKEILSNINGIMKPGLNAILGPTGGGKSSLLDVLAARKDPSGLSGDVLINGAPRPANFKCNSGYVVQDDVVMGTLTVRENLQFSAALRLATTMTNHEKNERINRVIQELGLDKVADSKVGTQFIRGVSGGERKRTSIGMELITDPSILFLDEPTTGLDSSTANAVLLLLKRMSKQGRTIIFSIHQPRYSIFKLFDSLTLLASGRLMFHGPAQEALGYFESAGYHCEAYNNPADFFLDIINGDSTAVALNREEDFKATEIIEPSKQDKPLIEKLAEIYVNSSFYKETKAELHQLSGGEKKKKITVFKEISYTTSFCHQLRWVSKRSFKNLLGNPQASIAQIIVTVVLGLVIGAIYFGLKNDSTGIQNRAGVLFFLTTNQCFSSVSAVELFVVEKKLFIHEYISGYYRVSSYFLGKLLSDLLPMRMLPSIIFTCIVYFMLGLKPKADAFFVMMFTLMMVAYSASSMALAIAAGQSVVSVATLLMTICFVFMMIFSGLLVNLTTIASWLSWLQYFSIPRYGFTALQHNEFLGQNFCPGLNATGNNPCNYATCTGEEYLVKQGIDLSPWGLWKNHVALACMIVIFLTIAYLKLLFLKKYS
Summary of the method: (§1)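 Total membrane vesicles from High-Five insect cells expressing human ABCG2 (hypotonic lysis, differential centrifugation), 10 μg protein/tube, in MES-Tris pH 6.8 buffer with KCl, MgCl2, NaN3, EGTA, ouabain, DTT. Compound in DMSO added ± sodium orthovanadate (0.3 mM), DMSO control. Preincubated 2 min at 37°C, then 5 mM ATP, 20 min. SDS stop, Pi measured colorimetrically. Three independent experiments in duplicate, mean ± SE.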

SMILES | activity at 20 min, 0.1 µM [%]
Clc1cccc(CNC2=NC(C#Cc3ccc(Cl)s3)=NC3=NC=NC32)c1 (configuration not stated) | 40.5
CCOC(=O)C12CC1[C@@H](n1cnc3c(NCCc4ccc(O)c(OC)c4)nc(C#Cc4ccc(Cl)s4)nc31)[C@H](O)[C@@H]2O (single isomer, unassigned) | 59.3
CCCOC(=O)C12CC1[C@@H](n1cnc3c(NC)nc(C#Cc4ccc(Cl)s4)nc31)[C@H](O)[C@@H]2O (single isomer, unassigned) | 33.9
CNc1nc(C#Cc2ccc(Cl)s2)nc2c1ncn2[C@@H]1C2CC2(C(=O)Oc2ccccc2)[C@@H](O)[C@H]1O (single isomer, unassigned) | 50.3
CCOC(=O)C12CC1[C@@H](n1cnc3c(NCCc4ccc(OC)c(O)c4)nc(C#Cc4ccc(Cl)s4)nc31)[C@H](O)[C@@H]2O (single isomer, unassigned) | 64.3

Continued, values first:

activity at 20 min, 0.1 µM [%] | SMILES
38.8 | CNc1nc(C#Cc2ccc(Cl)s2)nc2c1ncn2[C@H]1[C@H](O)[C@H](O)[C@@]2(C(=O)OCCCc3ccccc3)C[C@H]12
37.9 | CCOC(=O)C12C[C@@H]1[C@@H](n1ccc3c(NCCCc4ccccc4)nc(C#Cc4ccccc4)nc31)[C@H](O)[C@@H]2O (single isomer, unassigned)
45.5 | CCOC(=O)C12CC1[C@@H](n1ccc3c(NCCCc4ccccc4)nc(C#Cc4ccc(Cl)s4)nc31)[C@H](O)[C@@H]2O (single isomer, unassigned)
41 | CCOC(=O)C12CC1[C@@H](n1ccc3c(NC)nc(C#Cc4ccc(Cl)s4)nc31)[C@H](O)[C@@H]2O (single isomer, unassigned)

The compounds below were run against T1, ABCG2 (assay: Effect on human ABCG2 transporter preincubated for 2 mins followed by ATP addition assessed as basal ATPase activity at 100 nM and measured after 20 mins by colorimetric assay relative to control). Details: read-out: Activity.
Summary of the method: as §1

SMILES | activity at 20 min, 0.1 µM [%]
CNc1nc(C#Cc2ccc(Cl)s2)nc2c1ncn2[C@@H]1O[C@H](C(=O)OC)[C@@H](O)[C@H]1O | ≤ 30
CCOC(=O)C12CC1[C@@H](n1cnc3c(NC)nc(C#Cc4ccc(Cl)s4)cc31)[C@H](O)[C@@H]2O (single isomer, unassigned) | ≤ 30
CCOC(=O)C12CC1[C@@H](n1cnc3c(NC)cc(C#Cc4ccc(Cl)s4)nc31)[C@H](O)[C@@H]2O (single isomer, unassigned) | ≤ 30
CCCCOC(=O)C12CC1[C@@H](n1cnc3c(NC)nc(C#Cc4ccc(Cl)s4)nc31)[C@H](O)[C@@H]2O (single isomer, unassigned) | ≤ 30
CNc1nc(C#Cc2ccc(Cl)s2)nc2c1ncn2[C@@H]1C2CC2(C(=O)OCCC2CCCCC2)[C@@H](O)[C@H]1O (single isomer, unassigned) | ≤ 30
CNc1nc(C#Cc2ccc(Cl)s2)nc2c1ncn2[C@@H]1C2CC2(C(=O)OC(C)C)[C@@H](O)[C@H]1O (single isomer, unassigned) | ≤ 30
CNc1nc(C#Cc2ccc(Cl)s2)nc2c1ncn2[C@@H]1C2CC2(C(=O)OCCC(C)C)[C@@H](O)[C@H]1O (single isomer, unassigned) | ≤ 30

Continued, values first:

activity at 20 min, 0.1 µM [%] | SMILES
≤ 30 | CCOC(=O)[C@]12C[C@@H]1[C@@H](n1cnc3c(NC)nc(C#Cc4ccc(F)s4)nc31)[C@H](O)[C@@H]2O
≤ 30 | CNc1nc(C#Cc2ccc(Cl)s2)nc2c1ncn2[C@H]1[C@H](O)[C@H](O)[C@@]2(C(=O)OCCc3ccccc3)C[C@H]12
≤ 30 | CCOC(=O)C12CC1[C@@H](n1ccc3c(NCC4CC4)nc(C#Cc4ccccc4)nc31)[C@H](O)[C@@H]2O (single isomer, unassigned)
≤ 30 | CCOC(=O)C12CC1[C@@H](n1ccc3c(NC)nc(I)nc31)[C@H](O)[C@@H]2O (single isomer, unassigned)
≤ 30 | CCOC(=O)C12CC1[C@@H](n1ccc3c(NC4CC4)nc(C#Cc4ccccc4)nc31)[C@H](O)[C@@H]2O (single isomer, unassigned)
≤ 30 | CCOC(=O)C12CC1[C@@H](n1ccc3c(NC)nc(C#Cc4ccccc4)nc31)[C@H](O)[C@@H]2O (single isomer, unassigned)
